In ChEMBL document CHEMBL4014339, “Discovery of 1,4-Benzodiazepine-2,5-dione (BZD) Derivatives as Dual Nucleotide Binding Oligomerization Domain Containing 1/2 (NOD1/NOD2) Antagonists Sensitizing Paclitaxel (PTX) To Suppress Lewis Lung Carcinoma (LLC) Growth in Vivo” (J Med Chem, 2017):
The source made the active and inactive calls. No cut-off for these calls is given here.

Experiments:
[1] = target: T1, Nucleotide-binding oligomerization domain-containing protein 1 (Homo sapiens) (UniProt Q9Y239); assay: Antagonist activity at human NOD1 expressed in HEK-Blue cells assessed as inhibition of C12-iE-DAP-stimulated cell activation at 10 uM preincubated for 3 hrs followed by C12-iE-DAP addition measured after 20 hrs by SEAP reporter gene assay; format: cell-based
T1 sequence (whole entry): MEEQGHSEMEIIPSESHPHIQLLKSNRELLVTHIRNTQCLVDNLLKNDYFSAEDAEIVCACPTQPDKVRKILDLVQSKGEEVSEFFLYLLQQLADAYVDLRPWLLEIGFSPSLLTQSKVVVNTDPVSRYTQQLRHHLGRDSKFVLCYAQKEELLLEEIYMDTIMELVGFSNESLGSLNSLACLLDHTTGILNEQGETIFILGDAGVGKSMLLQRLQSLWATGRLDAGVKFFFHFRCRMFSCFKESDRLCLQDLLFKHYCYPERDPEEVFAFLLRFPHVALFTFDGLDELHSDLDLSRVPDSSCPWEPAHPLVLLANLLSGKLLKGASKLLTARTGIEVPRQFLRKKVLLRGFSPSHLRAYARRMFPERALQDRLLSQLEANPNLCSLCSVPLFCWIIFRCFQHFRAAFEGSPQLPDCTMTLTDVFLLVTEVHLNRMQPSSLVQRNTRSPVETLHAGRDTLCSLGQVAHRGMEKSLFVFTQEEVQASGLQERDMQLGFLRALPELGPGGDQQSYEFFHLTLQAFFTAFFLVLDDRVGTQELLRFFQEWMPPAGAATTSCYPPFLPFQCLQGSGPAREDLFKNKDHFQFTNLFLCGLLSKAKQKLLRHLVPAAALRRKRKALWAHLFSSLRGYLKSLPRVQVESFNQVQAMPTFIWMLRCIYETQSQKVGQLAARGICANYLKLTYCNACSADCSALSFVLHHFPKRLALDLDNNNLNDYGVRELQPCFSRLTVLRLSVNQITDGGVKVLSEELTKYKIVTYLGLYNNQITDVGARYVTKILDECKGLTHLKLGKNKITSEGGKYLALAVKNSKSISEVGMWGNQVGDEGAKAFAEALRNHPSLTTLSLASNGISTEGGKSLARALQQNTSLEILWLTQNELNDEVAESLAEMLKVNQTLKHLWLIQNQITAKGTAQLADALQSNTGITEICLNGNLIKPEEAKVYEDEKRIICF
Method in brief: (§1)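 HEK-Blue hNOD1 or hNOD2 cells preincubated with compound 3 h, then stimulated 20 h with C12-iE-DAP 50 ng/mL (NOD1) or MDP 100 ng/mL (NOD2); SEAP in supernatant quantified. Primary screen at 10 μM, hits repeated in triplicate; IC50 from dose-response, mean ± SD (n = 3), only for compounds reaching ≥50% inhibition at the screening concentration.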

[2] = Cytotoxicity against HEK-Blue cells by SRB assay; format: cell-based; details: human
[3] = target: T2, Nucleotide-binding oligomerization domain-containing protein 2 (Homo sapiens, UniProt Q9HC29); assay: Antagonist activity at human NOD2 expressed in HEK-Blue cells assessed as inhibition of MDP-stimulated cell activation at 10 uM preincubated for 3 hrs followed by MDP addition measured after 20 hrs by SEAP reporter gene assay; format: cell-based; method in brief: as §1
[4] = test system: Lewis lung carcinoma cell line; assay: Antitumor activity against mouse LLC cells implanted in C57BL/6 mouse assessed as tumor weight inhibition at 12 mg/kg, iv administered every 4 days measured 11 days after tumor implantation; format: functional, organism-based
[5] = target: T1, Nucleotide-binding oligomerization domain-containing protein 1 (Homo sapiens); assay: Antagonist activity at human NOD1 expressed in HEK-blue cells assessed as inhibition of C12-iE-DAP-stimulated cell activation at 5 uM preincubated for 3 hrs followed by C12-iE-DAP addition measured after 20 hrs by SEAP reporter gene assay; format: cell-based
[6] = target: T3, Nucleotide-binding oligomerization domain-containing protein 1 (Homo sapiens, UniProt Q9Y239); assay: Antagonist activity at human NOD1 expressed in HEK-blue cells assessed as inhibition of C12-iE-DAP-stimulated cell activation preincubated for 3 hrs followed by C12-iE-DAP addition measured after 20 hrs by SEAP reporter gene assay; format: cell-based; method in brief: as §1
T3 sequence (Q9Y239 whole entry): T1 sequence (whole entry)

[7] = target: T2, Nucleotide-binding oligomerization domain-containing protein 2; assay: Antagonist activity at human NOD2 expressed in HEK-Blue cells assessed as inhibition of MDP-stimulated cell activation at 5 uM preincubated for 3 hrs followed by MDP addition measured after 20 hrs by SEAP reporter gene assay; format: cell-based
[8] = target: T2, Nucleotide-binding oligomerization domain-containing protein 2; assay: Antagonist activity at human NOD2 expressed in HEK-Blue cells assessed as inhibition of MDP-stimulated cell activation preincubated for 3 hrs followed by MDP addition measured after 20 hrs by SEAP reporter gene assay; format: cell-based; method in brief: as §1
[9] = target: T1, Nucleotide-binding oligomerization domain-containing protein 1 (Homo sapiens); assay: Inhibition of NOD1 in human PBMC-derived macrophages assessed as reduction in C12-iE-DAP-stimulated IL6 mRNA expression at 1 uM preincubated for 1 hr followed by C12-iE-DAP stimulation for 90 mins by RT-qPCR analysis
Method in brief: (§2)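 Human CD14+ monocytes from donor PBMC, differentiated 7 days with M-CSF 20 ng/mL to macrophages; 1.0 × 10^6 cells pretreated 1 h with compound (final 0.1% DMSO), then C12-iE-DAP 500 ng/mL or MDP 5 μg/mL for 90 min. IL-6/TNF-α mRNA by qRT-PCR, normalized to GAPDH; stimulated response set to 100%.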

[10] = target: T1, Nucleotide-binding oligomerization domain-containing protein 1 (Homo sapiens); assay: Inhibition of NOD1 in human PBMC-derived macrophages assessed as reduction in C12-iE-DAP-stimulated TNFalpha mRNA expression at 1 uM preincubated for 1 hr followed by C12-iE-DAP stimulation for 90 mins by RT-qPCR analysis; method in brief: as §2

T2 sequence (Q9HC29 whole entry, the tested form may be a part): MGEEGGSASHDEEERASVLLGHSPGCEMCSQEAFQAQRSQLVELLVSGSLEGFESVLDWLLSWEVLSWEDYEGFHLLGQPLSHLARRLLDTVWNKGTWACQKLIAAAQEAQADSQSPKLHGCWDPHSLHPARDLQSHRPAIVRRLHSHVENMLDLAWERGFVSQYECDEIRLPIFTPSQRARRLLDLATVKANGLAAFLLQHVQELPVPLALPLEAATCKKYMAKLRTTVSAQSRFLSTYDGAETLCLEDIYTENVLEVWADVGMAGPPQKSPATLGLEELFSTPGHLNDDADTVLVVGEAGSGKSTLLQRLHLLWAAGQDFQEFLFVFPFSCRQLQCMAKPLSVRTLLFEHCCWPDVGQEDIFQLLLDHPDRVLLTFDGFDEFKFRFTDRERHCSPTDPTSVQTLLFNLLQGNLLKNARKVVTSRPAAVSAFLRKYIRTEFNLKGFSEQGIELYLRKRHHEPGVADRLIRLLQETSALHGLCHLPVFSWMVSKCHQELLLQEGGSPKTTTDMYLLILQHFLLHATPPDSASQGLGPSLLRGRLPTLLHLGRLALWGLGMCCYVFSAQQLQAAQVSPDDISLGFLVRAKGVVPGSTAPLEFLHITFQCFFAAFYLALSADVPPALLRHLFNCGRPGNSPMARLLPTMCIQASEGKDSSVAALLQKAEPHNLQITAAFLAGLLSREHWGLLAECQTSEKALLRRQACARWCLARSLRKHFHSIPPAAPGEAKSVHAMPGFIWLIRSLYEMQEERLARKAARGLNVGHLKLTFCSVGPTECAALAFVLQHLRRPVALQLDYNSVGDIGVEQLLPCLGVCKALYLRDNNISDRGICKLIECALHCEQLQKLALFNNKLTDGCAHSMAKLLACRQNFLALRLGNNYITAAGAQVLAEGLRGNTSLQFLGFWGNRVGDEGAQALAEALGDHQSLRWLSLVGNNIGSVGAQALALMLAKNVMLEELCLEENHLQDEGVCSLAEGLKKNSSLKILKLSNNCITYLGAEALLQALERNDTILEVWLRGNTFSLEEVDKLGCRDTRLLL

| inhibition [9] | inhibition [10] | Structure (SMILES) | inhibition [1] | Activity [2] | inhibition [3] | TGI [4] | inhibition [5] | IC50 [6] | inhibition [7] | IC50 [8] |
| --- | --- | --- | --- | --- | --- | --- | --- | --- | --- | --- |
| – | – | COC(=O)CC[C@H]1NC(=O)c2cc(Oc3cccc(N(C)C)c3)c(NC(=O)COCc3ccccc3)cc2NC1=O | 70.4% | Non-Toxic | 69.1% | – | – | – | – | – |
| – | – | CC(=O)O[C@H]1C(=O)[C@@]2(C)[C@H]([C@H](OC(=O)c3ccccc3)[C@]3(O)C[C@H](OC(=O)[C@H](O)[C@@H](NC(=O)c4ccccc4)c4ccccc4)C(C)=C1C3(C)C)[C@]1(OC(C)=O)CO[C@@H]1C[C@@H]2O | – | – | – | inactive | – | – | – | – |
| – | – | CN(C)c1cccc(Oc2cc3c(cc2NC(=O)COCc2ccccc2)NC(=O)[C@@H](CCC(=O)N2CCCC2)NC3=O)c1 | 82% | – | 75.6% | – | 73.2% | 2.37 µM | 58.2% | 3.79 µM |
| – | – | CN(C)c1cccc(Oc2cc3c(cc2NC(=O)COCc2ccc(C(F)(F)F)cc2)NC(=O)[C@@H](CCC(=O)N2CCC(F)(F)CC2)NC3=O)c1 | 90.9% | Toxic | 94.8% | – | 91.2% | 0.43 µM | 92.8% | 0.81 µM |
| – | – | CN(C)c1cccc(Oc2cc3c(cc2NC(=O)COCc2ccccc2)NC(=O)[C@@H](CCC(=O)NC2CC2)NC3=O)c1 | 57.1% | – | 57% | – | 35.8% | 8.62 µM | 43.7% | 7.14 µM |
| – | – | CN(C)c1cccc(Oc2cc3c(cc2NC(=O)COCc2ccccc2)NC(=O)[C@@H](CCC(=O)NC(C)(C)C)NC3=O)c1 | 87.6% | – | 92.1% | – | 80.3% | 1.11 µM | 80.3% | 2.27 µM |
| – | – | COC(=O)CC[C@H]1NC(=O)c2cc(Oc3cccc(N(C)C)c3)c(NC(=O)COCc3cccc(F)c3)cc2NC1=O | 89.8% | – | 82.9% | – | 83.9% | 1.37 µM | 67% | 4.02 µM |
| – | – | CN(C)c1cccc(Oc2cc3c(cc2NC(=O)COCc2ccc(C(F)(F)F)cc2)NC(=O)[C@@H](CCC(=O)N2CCC(F)CC2)NC3=O)c1 | 92.6% | Toxic | 94.7% | – | 90.2% | 0.58 µM | 91.7% | 0.42 µM |
| – | – | COC(=O)CC[C@H]1NC(=O)c2cc(Oc3cc(Cl)c(Cl)c(N(C)C)c3Cl)c(NC(=O)COCc3ccccc3)cc2NC1=O | 65.3% | – | 34% | – | 79.8% | 1.33 µM | 55.9% | 3.78 µM |
| – | – | COC(=O)CC[C@H]1NC(=O)c2cc(Oc3ccc(Cl)c(N(C)C)c3)c(NC(=O)COCc3ccc(Cl)cc3)cc2NC1=O | 55.1% | – | 79% | – | 71.8% | 1.55 µM | 82.2% | 1.02 µM |
| – | – | COC(=O)CC[C@H]1NC(=O)c2cc(Oc3ccc(Cl)c(N(C)C)c3)c(NC(=O)COCc3ccccc3)cc2NC1=O | 73% | – | 78.1% | – | 58.2% | 2.9 µM | 59.9% | 3.55 µM |
| – | – | CCCCN(CCCC)C(=O)CC[C@H]1NC(=O)c2cc(Oc3cccc(N(C)C)c3)c(NC(=O)COCc3ccccc3)cc2NC1=O | 82% | – | 88.6% | – | 81.8% | 1.3 µM | 85% | 1.32 µM |
| Active | Active | Nc1nc2ccccc2n1S(=O)(=O)c1ccc(Cl)cc1 | – | – | – | – | – | – | – | – |
